Hits are enriched below; roughly 5.1% of the tested compounds scored in any of these assays.
APP 5'UTR act: APP 5'UTR luciferase reporter activation; activation, % at 2 µM; SH-SY5Y APP 5'UTR luciferase reporter, luminescence; zero percent = DMSO vehicle wells; 190,000 tested, 1% active; AID 1276;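 active means activation above a set limit, based on mean plus 3 SD of controls, cut at about 140% in these data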
STAT3 activator: activators of IL-6 induced STAT3 signaling; U3A cells, IL-6 STAT3-luciferase reporter, luminescence; 100% = signal with IL-6 EC80 alone; activation (% of control), % at 5.6 µM; 190,000 tested, 0.91% active;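 active means activation above the screen-wide mean of compound activation plus 3 SD, cut at about 130% in these data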;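 further: 0% = background luminescence of wells with medium and substrate only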
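Material: human STAT1-deficient U3A cells with stable STAT3-luciferase reporter / Probe or stimulus: IL-6 stimulus at 33 ng/mL final / Schedule: 1 h compound pre-exposure, 6 h IL-6 stimulation, 37 °C / Technique: luminescence / Read-out basis: percent of IL-6-only median luminescence / Control set: IL-6-only high control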
STAT1 act: STAT1 signaling activation; AID 932; activation (% of control), % at 5.5 µM; 200,000 tested, 2.6% active; NIH 3T3 STAT1-luciferase reporter, IFN-gamma, luminescence; 100% = IFN-gamma alone, no compound;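 active means activation above the screen-wide mean activation plus 3 SD, cut at about 130% in these data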;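 further: raw ratio to IFN-gamma control signal so 100% means no change and 0% no light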
STAT3 blocker: reduces IL-6 driven STAT3 reporter signal; U3A cells, IL-6 STAT3-luciferase reporter, luminescence; host cell line lacks STAT1; inhibition, % at 5.5 µM; 190,000 tested, 0.89% active;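 active means inhibition above the mean inhibition across all screened compounds plus 3 SD, cut at about 44% in these data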;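 further: 0% = DMSO only wells and 100% = 100 µM nifuroxazide control wells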
NF-kB neuron act: NF-kB expression increase, human neuronal cells; NF-kB reporter expression; active compounds read high; fold change at 12.5 µM; AID 1239; 190,000 tested, 1.6% active; in the data active means fold change above about 3.3
STAT1 blocker: STAT1 signaling inhibition; AID 920; NIH 3T3 STAT1-luciferase reporter, IFN-gamma, luminescence; inhibition, % at 5.5 µM; 200,000 tested, 0.35% active;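 active means inhibition above a set limit, the mean inhibition across all tested compounds plus 3 SD, cut at about 34% in these data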;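 further: 0% = IFN-gamma with DMSO and 100% = IFN-gamma with 300 µM nifuroxazide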
Active calls of the source: *; x = not tested or not shown.

SMILES	APP 5'UTR act	STAT3 activator	STAT1 act	STAT3 blocker	NF-kB neuron act	STAT1 blocker
Cc1cccc(CSCc2nnc(N)s2)c1	14	100	104	4	1.2	-5
COc1ccc(C(=O)n2c(-c3ccco3)nc3ccccc32)cc1	-50	103	110	-2	1.3	-11
COc1ccccc1NC(=O)COC(=O)/C=C/c1ccccc1[N+](=O)[O-]	-8	98	84	2	1.2	18
Clc1ccc(Nc2nc(-c3ccncc3)cs2)cc1	2	123	137*	-23	x	-42
COc1ccc(NC(=O)Nc2cc(C)ccc2F)cc1	123	99	130*	6	2.6	-33
O=c1nc2c(-c3ccccc3F)n[nH]n2c2ccccc12	5	123	134*	-24	1.7	-37
CC(=O)c1ccc(NC(=O)CN2C(=O)/C(=C/C=C/c3ccccc3)SC2=S)cc1	16	103	110	-4	0.98	-11
Cc1ccc2nc(N3C(=O)C(O)=C(C(=O)c4ccco4)C3c3cccs3)sc2c1 (centres undefined)	170*	118	123	-21	2.3	-26
O=C(Nc1cccnc1Cl)c1noc2c1CCc1ccccc1-2	103	94	135*	15	2.6	-40
O=C(NC1CCCCCC1)c1cccc(N2CCCC2=O)c1	118	94	130*	13	3.3	-32
Cc1cc(Cl)ccc1NC(=S)Nc1ccccn1	56	105	130*	-4	1.6	-33
CCCCCCCC[n+]1cccc2c3ccccc3ccc21	-20	29	64	87*	2	38*
O=C(/C=C/c1ccccc1)N1CCC(c2ccccc2)C1 (centres undefined)	141*	105	137*	-3	4.4*	-42
COc1ccc(/C=C/C2=NN(Cc3ccccc3)C(=O)CC2)cc1	-10	97	96	6	1.3	5
CC(C)C(=O)NCCn1ccc2ccccc21	-6	100	97	4	1.2	3
COc1ccc(C(=O)COC(=O)c2cccnc2Cl)c(OC)c1	50	102	141*	1	1.8	-47
CCCc1cc(C(=O)NNC(=S)Nc2cccc(C)c2)cs1	110	108	142*	-6	2.1	-46
COc1cc(/C=N/Nc2nnc3c(n2)[nH]c2ccccc23)ccc1O	10	98	133*	-2	1.2	-36
CCCCN(CCCC)c1nc2ccccc2nc1NS(=O)(=O)c1ccc(NC(C)=O)cc1	1	93	100	13	1	0
CCc1ccc(OC)c(-c2csc(N)n2)c1	28	101	108	0	1.1	-8
CC(=O)Nc1ccc(C(=O)Nc2ccc3c(c2)OCO3)cc1	9	101	108	5	1.6	-9
CCCCC(=O)NCCc1cc2ccc(OC)cc2[nH]c1=O	1	95	104	10	1	-4
O=C(Cn1cnc2scc(-c3cccc([N+](=O)[O-])c3)c2c1=O)NCc1ccco1	-15	104	100	2	0.83	-2
CCOc1ccc(OCC(=O)Nc2ccc(OC)cc2[N+](=O)[O-])cc1	-10	88	107	14	1.3	-7
CCn1cnc2cc(NCc3nc4ccccc4n3Cc3ccccc3)ccc21	168*	108	148*	-5	0.55	-47
SMILES	APP 5'UTR act	STAT3 activator	STAT1 act	STAT3 blocker	NF-kB neuron act	STAT1 blocker
C/C(=N\NC(=O)c1c(Br)c(C)nn1C)c1cccc(NC(=O)c2ccccc2F)c1	-12	85	104	18	1.2	-5
CC(C)CNc1nc(Oc2ccc(=O)[nH]n2)nc(N(C)C)n1	-6	104	98	-8	0.95	2
O=C(Nc1cnn(Cc2ccc(F)cc2)c1)c1noc2c1CCCC2	59	95	129*	13	1.6	-34
COc1ccc(C2c3c(oc4ccccc4c3=O)C(=O)N2CCCN2CCOCC2)cc1 (centres undefined)	-21	109	110	-7	x	-3
COc1ccc(-c2cc(-c3ccccc3O)[nH]n2)cc1	192*	86	106	19	7.1*	-6
Cc1c(C(=O)Nc2ccc(Cl)cc2)c2ccccn2c1CCc1ccncc1	-1	110	89	-12	1.2	13
Cc1cccc(OCC2=N/C(=C\N(C)C)C(=O)O2)c1	-2	104	104	0	1.1	-4
Cc1cc(/C=N/NC(=O)c2cccc(N(C)C)c2)c(C)n1-c1cc(C(=O)O)cc(C(=O)O)c1	4	105	113	4	1.4	-16
COc1ccc2cc(/C=N/O)c(Cl)nc2c1	25	94	129*	9	1.8	-33
Cc1c(C(=O)NC2=NCCS2)oc2ccccc12	106	90	137*	15	7.6*	-40
N#Cc1cc2ccccc2nc1SCc1ccccn1	186*	124	147*	-22	5.3*	-52
O=C(c1ccc2c(c1)OCO2)N(CC1CCCO1)C1(C(=O)NC2CCCC2)CCCCC1 (centres undefined)	29	104	99	1	1.1	0
COc1ccc(Cn2c(SCC#N)nc3ccc(N4CCOCC4)cc3c2=O)cc1	60	121	136*	-10	2.9	-40
CCOC1(OCC)C(c2ccc(Cl)cc2)C(C#N)(C#N)C1(OCC)OCC (centres undefined)	-17	104	93	-4	1.1	7
Cn1nccc1C(=O)Nn1cnnc1	0	104	90	1	1.2	11
Cc1cc(C(=O)CN2CCCC2)c(C)n1-c1ccc(Cl)cc1	-9	113	96	-14	1.1	4
COc1cccc(-n2cc(CNCc3c(C(=O)N(C)C)nc4ccc(Cl)cn34)cn2)c1	11	99	97	12	0.9	2
Cn1ccnc1SCc1cn2cc(Br)ccc2n1	164*	68	117	43	2.3	-18
CCCc1ccc(C2C3=C(CC(C)(C)CC3=O)NC3=C2C(=O)c2ccccc23)cc1 (centres undefined)	1	97	92	10	0.43	9
O=C(Nc1nc2c(cc3c4c(cccc42)CC3)s1)c1ccccc1Cl	9	84	111	14	1.4	-12
CCC(CC)C(=O)NCCc1cc2ccc(C)cc2[nH]c1=O	5	100	108	5	1.1	-8
N#C/C(=C/c1ccc(N2CCCCC2)o1)c1cccc(F)c1	-7	136*	145*	-34	1.9	-49
CC(=Nc1cccc(C)c1)c1sc2ccccc2c1O	137*	138*	170*	-39	6*	-76
O=C(Nc1ccc(NC(=O)C2CCCCC2)nc1)c1cccs1	49	107	132*	-7	1.9	-37
CC(C)C(C(=O)NCc1ccco1)N(C(=O)CNS(=O)(=O)c1ccccc1)C1CCCC1 (centres undefined)	13	98	98	6	1.1	3
O=C(O)CCC(=O)NNc1nc2ccccc2nc1-c1ccccc1	8	99	106	9	0.89	-8

Screening data deposited in PubChem BioAssay by several laboratories.
